Data published in ChEMBL document CHEMBL4270484, “Synthesis and Characterization of a Phosphate Prodrug of Isoliquiritigenin” (J Nat Prod, 2017).
Values after ≈ are worked out from the molar mass of the structure shown.

How the values were obtained:
[1] = Stability of the compound in pH 7.4 phosphate buffer solution at -20 degC incubated for 16 days; assay type: physicochemical
[2] = Solubility in pH 7.4 PBS sonicated for 5 mins followed by incubation at room temperature for 30 mins; assay type: physicochemical
In short: (§1)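 Solid suspended in PBS pH 7.4 at the stated amount and volume, sonicated 5 min, held 30 min at room temperature, then diluted 1:1 stepwise until a clear solution. Solubility judged by visual inspection as partial or soluble.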

[3] = Stability of the compound in amophous solid form at -20 degC incubated for 16 days; assay type: physicochemical
[4] = Stability in pH 7.4 PBS buffer at 37 degC incubated for 24 hrs by UPLC analysis; assay type: physicochemical; conditions: pH 7.4, 24 h
[5] = system: Mus musculus; assay: Reduction in IL6 gene expression in lungs of C57BL/6 mouse infected with Influenza A virus (A/Puerto Rico/8/1934(H1N1)) at 10 mg/kg, ip starting on the same day as infection and continued daily until day 3 postinfection by real-time PCR analysis; assay type: functional; design: scale not given: the % may be the effect or the level left
In short: (§2)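 Female C57BL/6 mice, 6–8 weeks old, infected intranasally with PR8 and given 10 mg/kg in saline by ip injection. On day 3 p.i., lungs were homogenized in Ribozol. 500 ng RNA was reverse-transcribed and run in SYBR green qPCR. Fold change versus uninfected mice was calculated by 2ΔΔCt with 18S normalization. Means ± SD from three experiments, 3–4 mice per group.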

[6] = Drug metabolism in C57BL/6 mouse plasma assessed as half life for isoliquiritigenin formation by UPLC analysis; assay type: ADME, cell-free
In short: (§3)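 Mouse plasma (cardiac puncture, heparin, spun 2000g 10 min 4 °C) or lung homogenate in 0.9% saline (spun 400g 5 min), n = 3 mice, stored −80 °C. 27 μL matrix plus 5 μL of 1 mM prodrug in PBS pH 7.4, 37 °C; lung 5–20 min, plasma 40–240 min. Stopped with CH3CN, centrifuged, UPLC at 360 nm with Fmoc-glycine reference; remaining fraction from prodrug/parent AUC ratio.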

[7] = Stability of the compound in amophous solid form at ambient temperature incubated for 16 days; assay type: physicochemical; conditions: 384 h
[8] = Solubility in pH 7.4 PBS at 3.83 mg in 200 ul solution sonicated for 5 mins followed by incubation at room temperature for 30 mins; assay type: physicochemical; in short: as §1
[9] = Solubility in pH 7.4 PBS at 3.83 mg in 100 ul solution sonicated for 5 mins followed by incubation at room temperature for 30 mins; assay type: physicochemical; in short: as §1
[10] = Stability of the compound in pH 7.4 phosphate buffer solution at 4 degC incubated for 16 days; assay type: physicochemical
[11] = system: Mus musculus; assay: Reduction in CCL4 gene expression in lungs of C57BL/6 mouse infected with Influenza A virus (A/Puerto Rico/8/1934(H1N1)) at 10 mg/kg, ip starting on the same day as infection and continued daily until day 3 postinfection by real-time PCR analysis; assay type: functional; design: scale not given: the % may be the effect or the level left; in short: as §2
[12] = Solubility in pH 7.4 PBS at 3.83 mg in 400 ul solution sonicated for 5 mins followed by incubation at room temperature for 30 mins; assay type: physicochemical; in short: as §1
[13] = Drug metabolism in C57BL/6 mouse lung extracts assessed as half life for isoliquiritigenin formation by UPLC analysis; assay type: ADME, tissue-based; in short: as §3
[14] = Solubility in pH 7.4 PBS at 0.5 mg in 32 ul solution sonicated for 5 mins followed by incubation at room temperature for 30 mins; assay type: physicochemical; in short: as §1
[15] = system: Influenza A virus; assay: Antiviral activity against Influenza A virus (A/Puerto Rico/8/1934(H1N1)) infected in MDCK cells infected with supernatants from virus-infected human Calu3 cells treated with compound for 2 days assessed as reduction in viral replication by crystal violet staining based viral plaque assay; assay type: functional, organism-based; conditions: 48 h
[16] = Solubility in pH 7.4 PBS at 0.5 mg in 4 ul solution sonicated for 5 mins followed by incubation at room temperature for 30 mins; assay type: physicochemical; in short: as §1
[17] = Solubility in pH 7.4 PBS at 0.5 mg in 64 ul solution sonicated for 5 mins followed by incubation at room temperature for 30 mins; assay type: physicochemical; in short: as §1
[18] = Solubility in pH 7.4 PBS at 0.5 mg in 16 ul solution sonicated for 5 mins followed by incubation at room temperature for 30 mins; assay type: physicochemical; in short: as §1
[19] = Solubility in pH 7.4 PBS at 0.5 mg in 128 ul solution sonicated for 5 mins followed by incubation at room temperature for 30 mins; assay type: physicochemical; in short: as §1
[20] = Solubility in pH 7.4 PBS at 0.5 mg in 2 ul solution sonicated for 5 mins followed by incubation at room temperature for 30 mins; assay type: physicochemical; in short: as §1
[21] = Solubility in pH 7.4 PBS at 0.5 mg in 8 ul solution sonicated for 5 mins followed by incubation at room temperature for 30 mins; assay type: physicochemical; in short: as §1
[22] = phosphate buffer solution, pH 7.4, read-out: Stability

## N.O=C(/C=C/c1ccc(OCOP(=O)(O)O)cc1)c1ccc(O)cc1O
[1]; buffer, pH 7.4, 384 h
  Stability: Stable
[2]
  solubility at 0.5 h: 25 mM
[3]; 384 h
  Stability: 6 months
[4]
  Stability: Stable
[5]
  Activity: 80%
[6]
  t1/2: 100 min
[7]
  Stability: 2 weeks
[8]
  solubility at 0.5 h: 50 mM
[9]
  solubility at 0.5 h: 100 mM
[10]; buffer, pH 7.4, 384 h
  Stability: Stable
[11]
  Activity: 62.5%
[12]
  solubility at 0.5 h: 25 mM
[13]
  t1/2: 10.8 min

## O=C(/C=C/c1ccc(OCOP(=O)(O)O)cc1)c1ccc(O)cc1O
[1]; [22]
  remaining at 384 h: 80%
[3]; amorphous solid form, read-out: Stability
  remaining at 384 h: 80%
[10]; [22]
  remaining at 384 h: 60%

## O=C(/C=C/c1ccc(O)cc1)c1ccc(O)cc1O [ISOLIQUIRITIGENIN]
[14]
  solubility at 0.5 h: 62.5 mM (≈ 16 mg/mL)
[15]
  EC50: 24.7 µM
[2]
  solubility at 0.5 h: 0.0153 mM (≈ 0.00392 mg/mL)
[16]
  solubility at 0.5 h: 500 mM (≈ 128 mg/mL)
[17]
  solubility at 0.5 h: 31.2 mM (≈ 8 mg/mL)
[18]
  solubility at 0.5 h: 125 mM (≈ 32 mg/mL)
[4]
  Stability: Stable
[19]
  solubility at 0.5 h: 15.3 mM (≈ 3.92 mg/mL)
[20]
  solubility at 0.5 h: 1000 mM (≈ 256 mg/mL)
[13]
  Stability: Stable
[21]
  solubility at 0.5 h: 250 mM (≈ 64.1 mg/mL)
